For orientation: Ki means the equilibrium dissociation constant of an inhibitor or competing ligand from its target.

Data set [1] addresses δOR (δ-opioid receptor) in HCT116 colon carcinoma cells engineered to express the δOR (Homo sapiens, UniProt P41143). Kind of data set: competitive binding assay, time-resolved fluorescence. To be noted: TRF competitive binding; HCT116 cells expressing δOR. An outline of the steps: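 Purified test compounds were run in a competition format on whole HCT116 colon carcinoma cells engineered to express δOR. Ki was derived from a fitted competition curve, with R2 reported for the fit.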

In data set [2] the test system is HCT116/δOR and parental HCT116 tumors in SCID mice. The class given is in vivo, mouse. As to conditions: 10 μg i.v. (tail vein), 15 min post-injection, not shown.
Data set [3] relates to mouse-isolated vas deferens, δ-opioid receptor (antagonism of δ-agonist DPDPE). Kind of data set: mouse-isolated vas deferens. The class given is biochemical. To be noted: MVD assay against δ-agonist DPDPE; n=8.
The next data set deals with δ-opioid receptor. To be noted: cited from earlier work.

Where two headings read alike, the source gives them in different places.

For `CC[N+]1=C(C=CC=CC=C2N(CCCCCC(=O)NCCN3C(=O)CC(SCCC(=O)NCCCC[C@H](NC(=O)[C@@H]4Cc5ccccc5CN4C(=O)[C@@H](N)Cc4c(C)cc(O)cc4C)C(=O)O)C3=O)c3ccc(S(=O)(=O)O)cc3C2(C)C)C(C)(C)c2cc(S(=O)(=O)[O-])ccc21` (some centres unmarked) [Ligand 1], in data set [1], the “affinity of labeled ligand compared with unlabeled counterpart (ligand 6)” value is reported as “equipotent to its unlabeled counterpart”. Further, the “systemic distribution, fluorescence intensity maps” value in data set [2] is listed as “systemic presence of the compound with high intensity throughout the animal”. Further, in data set [3], the “inhibitory potency, Ke” value turned out to be 0.037 ± 0.009 nM. For the molecule Dmt-Tic-Lys-NH2, the Ki at δ-opioid receptor (reported radioligand binding assays, compared with TRF results) was 0.71 nM.

For H-Dmt-Tic-Lys(Ac)-OH, the Ki at δ-opioid receptor (δ-receptor affinity in radioligand binding assays) is 0.047 nM.

The values above are taken from article PMC2756606 (Organic letters, 2009).
